Test results: ChEMBL document CHEMBL1122568, “Synthesis and anticonvulsant activity of some substituted lactams and amides” (J Med Chem, 1984)

Legend:
[1] = test system: Mus sp.; assay: Anticonvulsant activity was evaluated by maximal electroshock induced convulsion test and was determined 30 min after subcutaneous administration; format: functional
[2] = test system: Mus sp.; assay: Anticonvulsant activity was evaluated by metrazole-induced convulsion test and was determined 30 min after subcutaneous administration; format: functional
Outline: (§1)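 Secondary evaluation in mice. Compound was given intraperitoneally in 30% polyethylene glycol 400. Median effective dose (ED50) was determined against maximal electroshock (MES) or subcutaneous Metrazol (scMet) convulsions. Median toxic dose (TD50) was determined by the rotorod test. All were read 30 min after dosing.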

[3] = test system: Mus sp.; assay: (§2) Anticonvulsant activity was evaluated by rotarod toxicity test and was determined 30 min after subcutaneous administration; format: organism-based; details: in vivo, sc, 0.5 h
[4] = test system: Mus musculus; assay: Number of animal protected out of 1 was evaluated by metrazole-induced convulsion test at 30 min after subcutaneous administration of 30 mg/kg; format: functional
Outline: (§3)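 Preliminary screen in small groups of mice (1-4) at 30, 100 and 300 mg/kg. Protection against MES or scMet convulsions, or rotorod toxicity, was scored at 30 min and 4 h after dosing. The smallest dose giving activity was recorded for each test.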

[5] = test system: Mus musculus; assay: Anticonvulsant activity was evaluated by maximal electroshock induced convulsion test after subcutaneous administration; format: functional; details: sc
[6] = test system: Mus musculus; assay: Number of animals protected out of 1 was evaluated by maximal electroshock induced convulsion test at 30 min after subcutaneous administration of 300 mg/kg; format: functional; outline: as §3
[7] = test system: Mus sp.; assay: Number of animals protected out of 4 was evaluated by rotarod toxicity test and was determined 30 min t 30 min after subcutaneous administration of >300 mg/kg; format: functional; outline: as §3
[8] = Anticonvulsant activity was evaluated by rotarod toxicity test after subcutaneous administration; format: organism-based; details: mouse, in vivo, sc
[9] = test system: Mus musculus; assay: Anticonvulsant activity was evaluated by metrazole-induced convulsion test after subcutaneous administration; format: functional; details: sc; outline: as §1
[10] = test system: Mus musculus; assay: Anticonvulsant activity was evaluated by rotarod toxicity test and was determined 30 min after administration; format: organism-based; details: in vivo, 0.5 h; outline: as §1
[11] = test system: Mus musculus; assay: Number of animal protected out of 1 was evaluated by metrazole-induced convulsion test at 30 min after subcutaneous administration of >300 mg/kg; format: functional; outline: as §3
[12] = test system: Mus sp.; assay: Number of animals protected out of 1 was evaluated by maximal electroshock induced convulsion test at 30 min after subcutaneous administration of >300 mg/kg; format: functional; outline: as §3
[13] = as §2; format: organism-based; details: mouse, in vivo, sc
[14] = test system: Mus musculus; assay: Number of animal protected out of 4 was evaluated by metrazole-induced convulsion test at 30 min after subcutaneous administration of >300 mg/kg; format: functional; outline: as §3
[15] = test system: Mus musculus; assay: Number of animals protected out of 1 was evaluated by rotarod toxicity test and was determined 30 min t 30 min after subcutaneous administration of >300 mg/kg; format: functional
[16] = test system: Mus musculus; assay: Anticonvulsant activity was evaluated by maximal electroshock induced convulsion test after subcutaneous administration.; format: functional; details: sc
[17] = Anticonvulsant activity was evaluated by rotarod toxicity test after subcutaneous administration.; format: organism-based; details: mouse, in vivo, sc
[18] = test system: Mus musculus; assay: Number of animals protected out of 4 was evaluated by maximal electroshock induced convulsion test at 30 min after subcutaneous administration of >300 mg/kg; format: functional; outline: as §3

Row | SMILES | Activity [1] [mg/kg] | Activity [2] [mg/kg] | Activity [3] [mg/kg] | No. of animals protected [7] | ED50 [9] [mg/kg] | No. of animals protected [11] | No. of animals protected [12] | further results
1 | CCOC(=O)N1CCCC(O)(c2ccccc2)C1=O (centres undefined) | 300 | 30 | > 300 | 0 | 124 | – | – | No. of animals protected [4]: 1; ED50 [5]: 132 mg/kg; No. of animals protected [6]: 1; TD50 [8]: 451 mg/kg
2 | O=C(CBr)OC1(c2ccccc2)CCCNC1=O (centres undefined) | >300 | 300 | – | – | – | – | – | Activity [10]: > 300 mg/kg
3 | CCOC(=O)N1CCCC(c2ccccc2)C1=O (centres undefined) | >300 | >300 | > 300 | 0 | – | 0 | 0 | –
4 | COC1(c2ccccc2)CCCNC1=O (centres undefined) | 100 | 300 | 300 | 4 | 49.6 | – | 1 | TD50 at 0.5 h [13]: 239 mg/kg; ED50 [5]: 121 mg/kg; No. of animals protected [14]: 4
5 | CCOC(=O)N1CCCC(N)(c2ccccc2)C1=O (centres undefined) | 300 | 300 | – | 4 | – | 1 | 1 | Activity [10]: 300 mg/kg
6 | O=C(CCCl)NCc1ccccc1 [BECLAMIDE] | – | – | – | – | 117 | – | – | ED50 [5]: 185 mg/kg; TD50 [8]: 278 mg/kg
7 | CCOC(=O)NCCCC(O)(C(=O)OC)c1ccccc1 (centres undefined) | >300 | >300 | > 300 | – | – | 0 | 0 | No. of animals protected [15]: 0
8 | CCOC(=O)N1CCCC(OC(C)=O)(c2ccccc2)C1=O (centres undefined) | >300 | >300 | – | 0 | – | 0 | 0 | Activity [10]: > 300 mg/kg
9 | CCC(OCc1ccccc1)(C(=O)NC)c1ccccc1 (centres undefined) | >300 | >300 | > 300 | 0 | – | 0 | 0 | –
10 | NC(=O)NC(=O)Cc1ccccc1 [PHENACEMIDE] | – | – | – | – | – | – | – | ED50 [16]: 87.3 mg/kg; TD50 [17]: 421 mg/kg
11 | CCOC(=O)N1CCCC(OC)(c2ccccc2)C1=O (centres undefined) | 300 | 300 | > 300 | 0 | 124 | 1 | – | ED50 [5]: 225 mg/kg; No. of animals protected [18]: 2; TD50 [8]: > 300 mg/kg
12 | CCCC(CCC)C(=O)O [VALPROIC ACID] | – | – | – | – | 149 | – | – | –
13 | O=C(CCl)N1CCCC(O)(c2ccccc2)C1=O (centres undefined) | >300 | >300 | > 300 | – | – | – | – | –
14 | CCC(O)(C(=O)NC)c1ccccc1 (centres undefined) | 300 | >300 | > 300 | 0 | – | 0 | 1 | –
15 | CCOC(=O)N1CCCC(OCC2CCCCC2)(c2ccccc2)C1=O (centres undefined) | >300 | >300 | > 300 | 0 | – | 0 | 0 | –
16 | CCOC(=O)N(C)C(=O)C(CC)(OCc1ccccc1)c1ccccc1 (centres undefined) | >300 | >300 | > 300 | – | – | 0 | 0 | No. of animals protected [15]: 0
17 | CCOC(=O)N1CCCC(Cl)(c2ccccc2)C1=O (centres undefined) | >300 | 300 | > 300 | – | – | – | – | –
18 | CCCC(C)OC(=O)N1CCCC(O)(c2ccccc2)C1=O (centres undefined) | 300 | 300 | > 300 | 0 | – | – | 1 | No. of animals protected [14]: 1
19 | O=C1NCCCC1(O)c1ccccc1 (centres undefined) | >300 | >300 | > 300 | 0 | – | 0 | 0 | –
20 | CCCC(C)(COC(N)=O)COC(N)=O [MEPROBAMATE] | – | – | – | – | 31.5 | – | – | ED50 [5]: 120 mg/kg; TD50 [17]: 125 mg/kg
21 | CN1CCCC(O)(c2ccccc2)C1=O (centres undefined) | 100 | 300 | – | 0 | 128 | – | 1 | Activity [10]: > 300 mg/kg; ED50 [5]: 84.4 mg/kg; No. of animals protected [14]: 4; TD50 [8]: 350 mg/kg
